According to article PMC10405366 (Molecular pharmaceutics, 2023):

Columns and labels:
OVCAR8 [1] = test: 2D foci assay; type: cell-based, human; conditions: OVCAR8, 50 nM for 8 h, two weeks colony formation, relative to vehicle
How it was run: (§1)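 Cells were seeded at 200 per 60 mm dish and left to attach overnight. They were then exposed for 8 h to test compound (50 nM), DMSO vehicle or paclitaxel (10 nM). Medium was replaced and cells grew drug-free for about two weeks (15 days). Colonies were fixed in 4% paraformaldehyde, stained with 0.05% crystal violet, imaged and counted. There were three biological replicates, compared with vehicle by Dunnett's test.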

OVCAR8 [2] = test: Cell viability assay; type: cell-based, human
How it was run: (§2)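 RPMI1640 (OVCAR3, OVCAR4, MDA-MB-435) or DMEM (OVCAR8, MDA-MB-231) was used, with 10% FBS and penicillin/streptomycin. Cells were STR-validated and kept below 20 passages. Cells were plated at 5000 per well overnight, then given test compound at final 0.95–250 nM (nine levels, 0.5% DMSO) for 72 h at 37 °C. Viability was read by CellTiter-Blue absorbance, and IC50 was taken relative to DMSO. Paclitaxel (0.39–100 nM) was the control, with three biological replicates.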

OVCAR4 [3] = test: 2D foci assay; type: cell-based, human; conditions: OVCAR4, 50 nM for 8 h, two weeks colony formation, relative to vehicle
How it was run: as §1

murine lymphoma L5178Y = conditions: mouse lymphoma cells (L5178Y); cited from earlier work
OVCAR3 = test: Cell viability assay; type: cell-based, human; conditions: OVCAR3, 72 h, average
How it was run: as §2

[4] = tested on: OVCAR8-RFP cells xenografted IP; test: OVCAR8-RFP IP xenograft; type: in vivo, mouse; conditions: for tumor burden: compared to DMSO
OVCAR8 spheroids = test: Spheroid viability assay; type: cell-based, human; conditions: read-out: IC50, spheroid viability, 7 days
How it was run: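 OVCAR8 cells (5000 in 80 μL medium per well) were formed into spheroids in ultra-low-attachment round-bottom wells. Spheroids were treated for 7 days with test compound, DMSO vehicle or paclitaxel control. Viability was measured with CellTiter-Glo after 30 min shaking for lysis, read as luminescence. Dose–response curves were normalized to vehicle to give IC50. Data are mean ± SEM from three biological replicates.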

OVCAR4 [5] = test: Cell viability assay; type: cell-based, human
How it was run: as §2

MDA-MB-435 = test: Cell viability assay; type: cell-based, human; conditions: MDA-MB-435, 72 h, average
How it was run: as §2

MDA-MB-231 = test: Cell viability assay; type: cell-based, human; conditions: MDA-MB-231, 72 h, average
How it was run: as §2

[6] = tested on: A2780 human ovarian cancer cell lines; conditions: cited from earlier work

Row | SMILES | foci formation (OVCAR8 [1]) | cytotoxic activity (OVCAR8 [2]) | foci formation (OVCAR4 [3]) | cytotoxic activity (murine lymphoma L5178Y) | IC50 (OVCAR3) | liver and organ gross morphology ([4]; 0.25 mg/kg in DMSO twice weekly for four weeks) | tumor burden ([4]; 0.25 mg/kg twice weekly for four weeks) | IC50 (OVCAR8 spheroids) | cytotoxic activity (OVCAR4 [5]) | IC50 (MDA-MB-435) | IC50 (MDA-MB-231) | growth of cells [6] | tumor burden ([4]; 0.5 mg/kg twice weekly)
1 | CC(O)[C@@]12SS[C@]3(C(=O)N1C)[C@@H](O)C1([C@@]45c6ccccc6N[C@@H]4N4C(=O)[C@]6(C(C)O)SS[C@]4(C(=O)N6C)[C@H]5O)c4ccccc4N[C@@H]1N3C2=O (stereo partly shown) [verticillin D] | completely abrogated foci formation | nanomolar cytotoxic activity | completely abrogated foci formation | moderate cytotoxic activity | 34.2 nM | gross morphological liver damage and fused organs | reduced | 1170 nM | nanomolar cytotoxic activity | 35.3 nM | 12.2 nM | inhibit the growth | 
2 | CC(=O)O[C@H]1C(=O)[C@@]2(C)[C@H]([C@H](OC(=O)c3ccccc3)[C@]3(O)C[C@H](OC(=O)[C@H](O)[C@@H](NC(=O)c4ccccc4)c4ccccc4)C(C)=C1C3(C)C)[C@]1(OC(C)=O)CO[C@@H]1C[C@@H]2O [taxol, paclitaxel, reference compound] |  |  |  |  |  |  |  |  |  |  |  |  | reduced
